Positions count from the first letter of the chain named. Where “and” joins values, the source holds several entries; their conditions need not be identical. Equal values may be shown once. Read-outs that look alike come from different tables or passages of the source.
Columns and labels:
[1] = molecular target: T1, human Hv1 H140A (H^2.40A) (Homo sapiens, UniProt Q96D96, H140A); test: Whole-cell voltage clamp, Zn^2+ modulation of GAQ gating; format: cell-based
T1 sequence (Q96D96 1-273 H140A): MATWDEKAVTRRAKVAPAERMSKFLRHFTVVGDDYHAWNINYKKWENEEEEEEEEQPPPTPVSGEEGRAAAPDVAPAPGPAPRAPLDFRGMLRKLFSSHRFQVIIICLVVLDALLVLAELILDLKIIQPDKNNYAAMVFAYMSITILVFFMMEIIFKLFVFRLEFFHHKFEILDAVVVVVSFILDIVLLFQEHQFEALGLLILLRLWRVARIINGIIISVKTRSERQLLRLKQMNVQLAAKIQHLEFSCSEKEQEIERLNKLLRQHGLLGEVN
Summary of the method: (§1)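 Whole-cell patch clamp at ~21°C. Pipette and bath (mM): ~80 TMA-MeSO3, 100 Bis-Tris, 8 HCl, pH 6.5, 310–320 mOsm. ZnCl2 was diluted into bath solution and applied by gravity superfusion, at least 2 min per change. Test step voltage was set per construct from its V0.5. G_STEP = end-of-step current/(V−V_REV). Effect = 1 − G_Zn/G_control, fitted to the Hill equation. IC50 and nH are means ± SEM from separate cells. ΔpIC50 was tested by unpaired t test, P<0.05.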

[2] = molecular target: T2, human Hv1 E119H-H140A-H193A (Homo sapiens, UniProt Q96D96, E119H/H140A/H193A); test: as above; format: cell-based
T2 sequence (Q96D96 1-273 E119H/H140A/H193A): T1 sequence (Q96D96 1-273 H140A) with E119H, H193A
Summary of the method: as §1

[3] = molecular target: T3, human Hv1 D123H (D^1.62H) (Homo sapiens, UniProt Q96D96, D123H); test: as above; format: cell-based
T3 sequence (Q96D96 1-273 D123H): T1 sequence (Q96D96 1-273 H140A) with D123H, A140H
Summary of the method: as §1

[4] = molecular target: T4, human Hv1 H140A-D185H-H193A (Homo sapiens, UniProt Q96D96, D185H/H140A/H193A); test: as above; format: cell-based
T4 sequence (Q96D96 1-273 H140A/D185H/H193A): T1 sequence (Q96D96 1-273 H140A) with D185H, H193A
Summary of the method: as §1

human Hv1 D185A-H193A = molecular target: T5, human Hv1 D185A-H193A (Homo sapiens, UniProt Q96D96, D185A/H193A); test: as above; format: cell-based
T5 sequence (Q96D96 1-273 D185A/H193A): T1 sequence (Q96D96 1-273 H140A) with A140H, D185A, H193A
Summary of the method: as §1

[5] = molecular target: T6, human Hv1 E153A (E^2.53A) (Homo sapiens, UniProt Q96D96, E153A); test: as above; format: cell-based
T6 sequence (Q96D96 1-273 E153A): T1 sequence (Q96D96 1-273 H140A) with A140H, E153A
Summary of the method: as §1

[6] = molecular target: human Hv1 H140A-D185H-H193A-R205H (Homo sapiens, UniProt Q96D96, D185H/H140A/H193A/R205H); test: as above; format: cell-based
Sequence of human Hv1 H140A-D185H-H193A-R205H (Q96D96 whole entry H140A/D185H/H193A/R205H): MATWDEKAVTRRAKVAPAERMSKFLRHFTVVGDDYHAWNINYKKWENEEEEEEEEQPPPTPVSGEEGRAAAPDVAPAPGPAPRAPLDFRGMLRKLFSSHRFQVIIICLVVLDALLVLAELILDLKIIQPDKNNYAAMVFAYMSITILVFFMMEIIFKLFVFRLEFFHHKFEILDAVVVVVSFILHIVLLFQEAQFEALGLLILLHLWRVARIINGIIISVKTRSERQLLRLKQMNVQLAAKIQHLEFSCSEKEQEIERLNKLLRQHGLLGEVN
Summary of the method: as §1

[7] = molecular target: T1, human Hv1 H140A (H^2.40A); settings: ref Ramsey et al., 2006; cited from earlier work
[8] = VSTEP 100 mV, calculated as log (IC50)

Q: Which results are given for [Cl-].[Cl-].[Zn+2] [Zn^2+, ZnCl2]?
A: nH, fit of the mean data to a Hill function ([1]; Fig. 2C): 0.7; Mean ΔpIC50 = (pIC50_1 - pIC50_2) ([1]; H140A vs WT): −1.02; Hill value ([1]; VSTEP 100 mV): 0.67; pIC50 [1, 8]: −4.41; IC50 ([1]; read-out: IC50, fit of the mean data to a Hill function, Fig. 2C): 39 µM; Mean ΔpIC50 = (pIC50_1 - pIC50_2) ([2]; E119H-H140A-H193A vs H140A-H193A, positive = increase in Zn^2+ potency): 2.4 and 2.39; nH, fit of the mean data to a Hill function ([2]; Fig. 4A): 0.7; Hill value ([2]; VSTEP 60 mV): 0.84; pIC50 ([2]; VSTEP 60 mV, calculated as log (IC50)): 5.15; change of Zn^2+ IC50 ([2]; from H140A-H193A to E119H-H140A-H193A): 2.4 fold; IC50 ([2]; read-out: IC50, fit of the mean data to a Hill function, Fig. 4A): 7.6 µM; IC50 ([2]; read-out: Mean IC50 @ VSTEP, VSTEP 60 mV, pH 6.5, mean of fits in separate cells): 7.3 µM; Mean ΔpIC50 = (pIC50_1 - pIC50_2) ([3]; D123H vs WT): 0.11; nH, fit of the mean data to a Hill function ([3]; Fig. 4B): 0.8; Hill value ([3]; VSTEP 80 mV): 0.95; pIC50 ([3]; VSTEP 80 mV, calculated as log (IC50)): 5.56; IC50 ([3]; read-out: IC50, fit of the mean data to a Hill function, Fig. 4B): 2.5 µM; IC50 ([3]; read-out: Mean IC50 @ VSTEP, VSTEP 80 mV, pH 6.5, mean of fits in separate cells): 4.3 µM; Mean ΔpIC50 = (pIC50_1 - pIC50_2) ([4]; H140A-D185H-H193A vs H140A-H193A): 0.38; Hill value ([4]; VSTEP 100 mV): 1.05; pIC50 [4, 8]: −3.15; nH, fit of the mean data to a Hill function (human Hv1 D185A-H193A; Fig. 4D): 0.7; Hill value (human Hv1 D185A-H193A; VSTEP 140 mV): 0.62; pIC50 (human Hv1 D185A-H193A; VSTEP 140 mV, calculated as log (IC50)): −3.88; IC50 (human Hv1 D185A-H193A; read-out: IC50, fit of the mean data to a Hill function, Fig. 4D): 99.2 µM; Mean ΔpIC50 = (pIC50_1 - pIC50_2) ([5]; E153A vs WT): −1.29; Hill value ([5]; VSTEP 40 mV): 0.87; pIC50 ([5]; VSTEP 40 mV, calculated as log (IC50)): −3.77; IC50 ([5]; read-out: Mean IC50 @ VSTEP, VSTEP 40 mV, pH 6.5, mean of fits in separate cells): 241 µM; Mean ΔpIC50 = (pIC50_1 - pIC50_2) ([6]; H140A-D185H-H193A-R205H vs H140A-D185H-H193A): 0.54; Mean pIC50 ([6]; Table 2 only, calculated as log (IC50)): −3.68; decrease of Zn^2+ potency by single mutation [7]: 10- to 30 fold
